The results in this text go back to ChEMBL document CHEMBL1121653, “Potential pancreatic imaging agents. Tellurium-123m labeled DL-alpha-amino-gamma-(phenyltelluro)butyric acid” (J Med Chem, 1981).

Series [1] concerns Rattus norvegicus. Description: Compound was evaluated for the distribution of radioactivity in female rat blood at time interval 60 minutes following intravenous administration of [123mTe]- Labeled-DL-cu-Amino-r-( phenyltel1uro) butyric Acid, expressed as mean dose per gram of tiss. As to conditions: in vivo, 1 h. It counts as ADME, organism-based. The method in brief:
(§1)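 Female Fischer 344 rats, 10–12 weeks old (180–210 g), fed ad libitum, given the 123mTe-labeled amino acid through a lateral tail vein under ether anesthesia. The basic solution was neutralized to pH ~8 with 1 N HCl and filtered (0.22 μm) before injection. Rats were decapitated at 30 min, 60 min, 4 h or 24 h. Organs were rinsed in saline and weighed, and radioactivity was counted on a Ge(Li) analyzer. Values are %dose/g, mean ± SD of 3 rats.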

The test system of series [2] is Rattus norvegicus. Description: Compound was evaluated for the distribution of radioactivity in female rat spleene at time interval 24 hours following intravenous administration of [123mTe]- Labeled-DL-cu-Amino-r-( phenyltel1uro) butyric Acid, expressed as mean dose per gram of tiss. As to conditions: in vivo. It counts as ADME, organism-based, Spleen. The method in brief: as §1

Series [3] relates to Rattus norvegicus. Description: Compound was evaluated for the distribution of radioactivity in female rat blood at time interval 30 minutes following intravenous administration of [123mTe]- Labeled-DL-cu-Amino-r-( phenyltel1uro) butyric Acid, expressed as mean dose per gram of tiss. The series is classed as ADME, organism-based. As to conditions: in vivo, 0.5 h. The method in brief: as §1

The subject of series [4] is Rattus norvegicus. Put plainly: Compound was evaluated for the distribution of radioactivity in female rat blood at time interval 24 hours following intravenous administration of [123mTe]- Labeled-DL-cu-Amino-r-( phenyltel1uro) butyric Acid, expressed as mean dose per gram of tissue. The series is classed as ADME, organism-based. As to conditions: in vivo. Put shortly:
as §1

The test system of series [5] is Rattus norvegicus. Put plainly: Compound was evaluated for the distribution of radioactivity in female rat blood at time interval 4 hours following intravenous administration of [123mTe]- Labeled-DL-cu-Amino-r-( phenyltel1uro) butyric Acid, expressed as mean dose per gram of tissue. It counts as ADME, organism-based. To be noted: in vivo. The method in brief:
as §1

For series [6], the system named is Rattus norvegicus. Put plainly: Compound was evaluated for the distribution of radioactivity in female rat kidneys at time interval 4 hours following intravenous administration of [123mTe]- Labeled-DL-cu-Amino-r-( phenyltel1uro) butyric Acid, expressed as mean dose per gram of tissu. The series is classed as ADME, organism-based, Kidney. To be noted: in vivo. Put shortly:
as §1

Series [7] has as its system Rattus norvegicus. Description: Compound was evaluated for the distribution of radioactivity in female rat liver at time interval 60 minutes following intravenous administration of [123mTe]- Labeled-DL-cu-Amino-r-( phenyltel1uro) butyric Acid, expressed as mean dose per gram of tiss. It counts as ADME, organism-based. To be noted: in vivo, 1 h. The method in brief:
as §1

Series [8] relates to Rattus norvegicus. Description: Compound was evaluated for the distribution of radioactivity in female rat pancreas at time interval 30 minutes following intravenous administration of [123mTe]- Labeled-DL-cu-Amino-r-( phenyltel1uro) butyric Acid, expressed as mean dose per gram of t. It counts as ADME, organism-based. To be noted: in vivo, 0.5 h. Put shortly:
as §1

Series [9] concerns Rattus norvegicus. Description: Compound was evaluated for the distribution of radioactivity in female rat kidneys at time interval 30 minutes following intravenous administration in kidneys of [123mTe]- Labeled-DL-cu-Amino-r-( phenyltel1uro) butyric Acid, expressed as mean dose per. It counts as ADME, organism-based, Kidney. As to conditions: in vivo, 0.5 h. The method in brief: as §1

The subject of series [10] is Rattus norvegicus. Description: Compound was evaluated for the distribution of radioactivity in female rat spleen at time interval 60 minutes following intravenous administration of [123mTe]- Labeled-DL-cu-Amino-r-( phenyltel1uro) butyric Acid, expressed as mean dose per gram of tis. It counts as ADME, organism-based. As to conditions: in vivo, 1 h. Put shortly: as §1

In series [11] the test system is Rattus norvegicus. Description: Compound was evaluated for the distribution of radioactivity in female rat pancreas at time interval 4 hours following intravenous administration of [123mTe]- Labeled-DL-cu-Amino-r-( phenyltel1uro) butyric Acid, expressed as mean dose per gram of tiss. The series is classed as ADME, organism-based. To be noted: in vivo. Put shortly:
as §1

For series [12], the system named is Rattus norvegicus. Put plainly: Compound was evaluated for the distribution of radioactivity in female rat pancreas at time interval 24 hours following intravenous administration of [123mTe]- Labeled-DL-cu-Amino-r-( phenyltel1uro) butyric Acid, expressed as mean dose per gram of tissue. As to conditions: in vivo. The series is classed as ADME, organism-based. Put shortly: as §1

Series [13] concerns Rattus norvegicus. Description: Compound was evaluated for the distribution of radioactivity in female rat kidneys at time interval 60 minutes following intravenous administration of [123mTe]- Labeled-DL-cu-Amino-r-( phenyltel1uro) butyric Acid, expressed as mean dose per gram of ti. It counts as ADME, organism-based, Kidney. To be noted: in vivo, 1 h. Put shortly: as §1
Series [14] deals with Rattus norvegicus. Description: Compound was evaluated for the distribution of radioactivity in female rat spleen at time interval 4 hours following intravenous administration of [123mTe]- Labeled-DL-cu-Amino-r-( phenyltel1uro) butyric Acid, expressed as mean dose per gram of tissue. The series is classed as ADME, organism-based. To be noted: in vivo. The method in brief:
as §1

The test system of series [15] is Rattus norvegicus. Put plainly: Compound was evaluated for the distribution of radioactivity in female rat liver at time interval 4 hours following intravenous administration of [123mTe]- Labeled-DL-cu-Amino-r-( phenyltel1uro) butyric Acid, expressed as mean dose per gram of tissue. The series is classed as ADME, organism-based. As to conditions: in vivo. The method in brief:
as §1

The test system of series [16] is Rattus norvegicus. Description: Compound was evaluated for the distribution of radioactivity in female rat liver at time interval 24 hours following intravenous administration of [123mTe]- Labeled-DL-cu-Amino-r-( phenyltel1uro) butyric Acid, expressed as mean dose per gram of tissue. It counts as ADME, organism-based. As to conditions: in vivo. The method in brief: as §1

Series [17] has as its system Rattus norvegicus. Put plainly: Compound was evaluated for the distribution of radioactivity in female rat spleen at time interval 30 minutes following intravenous administration of [123mTe]- Labeled-DL-cu-Amino-r-( phenyltel1uro) butyric Acid, expressed as mean dose per gram of tis. It counts as ADME, organism-based. As to conditions: in vivo, 0.5 h. The method in brief: as §1

Series [18] relates to Rattus norvegicus. Description: Compound was evaluated for the distribution of radioactivity in female rat kidneys at time interval 24 hours following intravenous administration of [123mTe]- Labeled-DL-cu-Amino-r-( phenyltel1uro) butyric Acid, expressed as mean dose per gram of tiss. As to conditions: in vivo. The series is classed as ADME, organism-based, Kidney. The method in brief: as §1

Series [19] deals with Rattus norvegicus. Put plainly: Compound was evaluated for the distribution of radioactivity in female rat pancreas at time interval 60 minutes following intravenous administration of [123mTe]- Labeled-DL-cu-Amino-r-( phenyltel1uro) butyric Acid, expressed as mean dose per gram of t. It counts as ADME, organism-based. To be noted: in vivo, 1 h. The method in brief:
as §1

Series [20] deals with Rattus norvegicus. Put plainly: Compound was evaluated for the distribution of radioactivity in female rat liver at time interval 30 minutes following intravenous administration of [123mTe]- Labeled-DL-cu-Amino-r-( phenyltel1uro) butyric Acid, expressed as mean dose per gram of tiss. It counts as ADME, organism-based. To be noted: in vivo, 0.5 h. Put shortly:
as §1

For the compound `NC(CC[Te]c1ccccc1)C(=O)O` (stereo not given), the Dose in the series on Rattus norvegicus [1] is recorded as 0.497%; with Rattus norvegicus [2] it was 0.28%; in the series on Rattus norvegicus [3], 0.208%; with Rattus norvegicus [4], 0.485%; with Rattus norvegicus [5], 0.451%; with Rattus norvegicus [6], 2.169%. Also, the Dose in the series on Rattus norvegicus [7] is on record as 0.534%; with Rattus norvegicus [8], 0.206%; in the series on Rattus norvegicus [9] it was 1.019%; in the series with Rattus norvegicus [10], 0.238%; in the series with Rattus norvegicus [11], 0.434%; in the series with Rattus norvegicus [12], 0.334%. Also, the Dose in the series with Rattus norvegicus [13] is 2.628%; in the series with Rattus norvegicus [14] it was 0.234%; in the series on Rattus norvegicus [15], 1.046%; in the series on Rattus norvegicus [16] it was 2.139%; in the series with Rattus norvegicus [17], 0.129%; in the series with Rattus norvegicus [18], 1.489%. In addition, the results for the Dose with Rattus norvegicus [19] and in the series with Rattus norvegicus [20] were 0.654% and 0.32%, respectively.
